Calls of active or inactive are those of the source. The rule behind the calls is not given here.
Key:
HCT-116 [1] = experiment: Induction of apoptosis in human HCT-116 cells assessed as early apoptotic cells at 3.25 uM measured after 24 hrs by Annexin V-FITC/propidium iodide staining based flow cytometry (reference value: 0.28%); type: functional
HCT-116 [2] = experiment: Induction of morphological change in human HCT-116 cells assessed as cell rounding incubated for 24 hrs by phase contrast microscopic analysis; type: functional, cell-based; conditions: dose 1.62-6.5 µM
Method in brief: (§1)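 HCT-116 plated at 1 × 10^6 cells/mL in RPMI + 10% FBS and allowed to adhere 24 h at 37 °C, 5% CO2. […] After 24 h, morphology imaged by phase-contrast microscopy at 20X.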

HCT-116 [3] = experiment: Induction of cell cycle arrest in human HCT-116 cells assessed as accumulation of cells at G0/G1 phase at 6.50 uM measured after 48 hrs by PI staining based flow cytometry analysis relative to control (reference value: 70.34%); type: functional; conditions: dose 6.5 µM
HCT-116 [4] = experiment: Induction of apoptosis in human HCT-116 cells assessed as late apoptotic cells at 6.50 uM measured after 24 hrs by Annexin V-FITC/propidium iodide staining based flow cytometry (reference value: 0.00%); type: functional; conditions: dose 6.5 µM
HCT-116 [5] = experiment: Induction of cell cycle arrest in human HCT-116 cells assessed as accumulation of cells at G0/G1 phase at 1.62 uM measured after 24 hrs by PI staining based flow cytometry analysis relative to control (reference value: 70.34%)
HCT-116 [6] = experiment: Induction of morphological change in human HCT-116 cells assessed as change in cell shape incubated for 24 hrs by phase contrast microscopic analysis; type: functional, cell-based; conditions: dose 1.62-6.5 µM; method in brief: as §1
B16-F10 = experiment: Cytotoxicity against mouse B16-F10 cells assessed as inhibition of cell growth measured for 24 hrs by MTT assay; type: functional, cell-based; conditions: B16-F10, 24 h
Method in brief: (§2)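 Cells were kept at 37 °C with 5% CO2 in suitable medium with 10% FBS and 1% antibiotic-antimycotic, and passaged at 80-90% confluency using 0.25% trypsin/1 mM EDTA. They were seeded at 1×10^3–4×10^3 cells/well and attached overnight. Compounds came from 10 mM DMSO stocks diluted in medium and were applied for 24 h. MTT (0.5 mg/mL) was added for 4 h at 37 °C, formazan was dissolved in DMSO, and absorbance was read at 570 nm.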

Tubulin (Homo sapiens) [7] = molecular target: T1, Tubulin (Homo sapiens) (UniProt P68371+Q9H4B7+P0DPH7+P68366+Q13509+Q71U36+P04350+Q3ZCM7+P07437+P68363+Q9BQE3+Q6PEY2+Q13885+Q9BVA1+Q9BUF5); experiment: Inhibition of tubulin polymerization in human HCT-116 cells at 1.62 uM measured after 1 hr relative to control; type: cell-based
HCT-116 [8] = experiment: Induction of cell cycle arrest in human HCT-116 cells assessed as accumulation of cells at S phase at 1.62 uM measured after 24 hrs by PI staining based flow cytometry analysis relative to control (reference value: 5.55%)
HCT-116 [9] = experiment: Induction of apoptosis in human HCT-116 cells assessed as early apoptotic cells at 1.62 uM measured after 24 hrs by Annexin V-FITC/propidium iodide staining based flow cytometry (reference value: 0.28%); type: functional
HCT-116 [10] = experiment: Induction of apoptosis in human HCT-116 cells assessed as viable cells at 1.62 uM measured after 24 hrs by Annexin V-FITC/propidium iodide staining based flow cytometry (reference value: 99.71%); type: functional; conditions: read-out: Activity
Tubulin (Homo sapiens) [11] = molecular target: T1, Tubulin (Homo sapiens); experiment: Inhibition of tubulin polymerization in human HCT-116 cells at 3.25 uM measured after 1 hr relative to control; type: cell-based
HCT-116 [12] = experiment: Induction of apoptosis in human HCT-116 cells assessed as cell fragmentation measured for 24 hrs by DAPI staining based microscopic analysis; type: functional; conditions: dose 1.62-6.5 µM
Method in brief: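 Cells were seeded at 1×10^6 cells/well in 24-well plates and cultured 24 h. […] After PBS washing they were fixed in 4% paraformaldehyde for 30 min, permeabilized with 0.1% Triton X for 15 min, and stained with 1 µM DAPI for 15 min. Imaging used fluorescence microscopy (ex 350/em 460 nm) at 20X.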

HCT-116 [13] = experiment: Induction of apoptosis in human HCT-116 cells assessed as cell rounding at 1.62 uM measured for 24 hrs by AO/EB staining based microscopic analysis; type: functional
HCT-116 [14] = experiment: Induction of cell cycle arrest in human HCT-116 cells assessed as accumulation of cells at S phase at 6.50 uM measured after 48 hrs by PI staining based flow cytometry analysis relative to control (reference value: 5.55%); type: functional; conditions: dose 6.5 µM
Tubulin = experiment: Inhibition of tubulin polymerization in human HCT-116 cells; type: cell-based
HCT-116 [15] = experiment: Induction of apoptosis in human HCT-116 cells assessed as early apoptotic cells at 6.50 uM measured after 24 hrs by Annexin V-FITC/propidium iodide staining based flow cytometry (reference value: 0.28%); type: functional; conditions: dose 6.5 µM
HCT-116 [16] = experiment: Induction of cell cycle arrest in human HCT-116 cells assessed as accumulation of cells at S phase at 3.25 uM measured after 24 hrs by PI staining based flow cytometry analysis relative to control (reference value: 5.55%)
BT-474 = experiment: Cytotoxicity against human BT-474 cells assessed as inhibition of cell growth measured for 24 hrs by MTT assay; type: functional, cell-based; conditions: BT-474, 24 h; method in brief: as §2
HCT-116 [17] = experiment: Induction of apoptosis in human HCT-116 cells assessed as micronuclei formation at 3.25 to 6.50 uM measured for 24 hrs by AO/EB staining based microscopic analysis; type: functional, cell-based; conditions: dose 3.25-6.5 µM
Method in brief: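 Media removed; acridine orange and ethidium bromide (10 µg/ml, equal volumes) added in 1 mL PBS. Imaged immediately by fluorescence microscopy (excitation 488 nm, emission 550 nm) at 20X.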

A549 = experiment: Cytotoxicity against human A549 cells assessed as inhibition of cell growth measured for 24 hrs by MTT assay; type: functional, cell-based; conditions: A549, 24 h; method in brief: as §2
HCT-116 [18] = experiment: Induction of cell cycle arrest in human HCT-116 cells assessed as accumulation of cells at G2/M phase at 1.62 uM measured after 24 hrs by PI staining based flow cytometry analysis relative to control (reference value: 15.61%)
HCT-116 [19] = experiment: Induction of apoptosis in human HCT-116 cells assessed as necrotic cells at 1.62 uM measured after 24 hrs by Annexin V-FITC/propidium iodide staining based flow cytometry (reference value: 0.00%); type: functional
HCT-116 [20] = experiment: Induction of cell cycle arrest in human HCT-116 cells assessed as accumulation of cells at G0/G1 phase at 3.25 uM measured after 24 hrs by PI staining based flow cytometry analysis relative to control (reference value: 70.34%)
HCT-116 [21] = experiment: Cytotoxicity against human HCT-116 cells assessed as inhibition of cell growth measured for 24 hrs by MTT assay; type: functional, cell-based; conditions: HCT-116, 24 h; method in brief: as §2
HCT-116 [22] = experiment: Induction of apoptosis in human HCT-116 cells assessed as formation of membrane blebs at 1.62 uM measured for 24 hrs by AO/EB staining based microscopic analysis; type: functional, cell-based
[23] = Cytotoxicity against human HaCaT cells assessed as inhibition of cell growth measured for 24 hrs by MTT assay; type: toxicity, cell-based; method in brief: as §2

**Q.** Which Activity (HCT-116 [1]) does the source give for `COc1ccc(/C=C(/C(=O)OCc2cn(Cc3cc(F)ccc3F)nn2)c2ccc(OC)c(OC)c2)cc1OC` here?
**A.** 13.51%

**Q.** What about the Activity (HCT-116 [2]) of the same compound?
**A.** Dose-Dependent Effect

**Q.** What about the Activity (HCT-116 [3]) of the same compound?
**A.** 38.48%

**Q.** What about the Activity (HCT-116 [4]) of the same compound?
**A.** 49.32%

**Q.** What about the Activity (HCT-116 [5]) of the same compound?
**A.** 70.12%

**Q.** What about the Activity (HCT-116 [6]) of the same compound?
**A.** Dose-Dependent Effect

**Q.** What about the IC50 (B16-F10) of the same compound?
**A.** 15.1 µM

**Q.** And the inhibition (Tubulin (Homo sapiens) [7])?
**A.** 33.4%

**Q.** And the Activity (HCT-116 [8])?
**A.** 7.32%

**Q.** What about the Activity (HCT-116 [9]) of the same compound?
**A.** 18.1%

**Q.** And the viability at 1.62 µM (HCT-116 [10])?
**A.** 81.7%

**Q.** And the inhibition (Tubulin (Homo sapiens) [11])?
**A.** 36.5%

**Q.** What about the Activity (HCT-116 [12]) of the same compound?
**A.** Dose-Dependent Effect

**Q.** What about the Activity (HCT-116 [13]) of the same compound?
**A.** Active

**Q.** What about the Activity (HCT-116 [14]) of the same compound?
**A.** 12.73%

**Q.** And the IC50 (Tubulin)?
**A.** 4.51 µM

**Q.** What about the Activity (HCT-116 [15]) of the same compound?
**A.** 10.71%

**Q.** What about the Activity (HCT-116 [16]) of the same compound?
**A.** 9.51%

**Q.** What about the IC50 (BT-474) of the same compound?
**A.** 12.9 µM

**Q.** And the Activity (HCT-116 [17])?
**A.** Active

**Q.** What about the IC50 (A549) of the same compound?
**A.** 11.3 µM

**Q.** And the Activity (HCT-116 [18])?
**A.** 22.06%

**Q.** What about the Activity (HCT-116 [19]) of the same compound?
**A.** 0.52%

**Q.** And the Activity (HCT-116 [20])?
**A.** 50.62%

**Q.** And the IC50 (HCT-116 [21])?
**A.** 3.25 µM

**Q.** And the Activity (HCT-116 [22])?
**A.** Active

**Q.** And the IC50 at 24 h [23]?
**A.** 72.2 µM
